Experimental data pooled from the literature.
Compare with care: the assays were run in different laboratories. In brackets after ≈: the same amount, converted by molar mass.
Organism: Escherichia coli

C=CCOc1c(C)c(O)c(C(=O)/C=C/c2ccccc2)c(OC)c1C — MBC (microbial killing, broth dilution; ATCC25922): > 5000 µg/mL
CC(C)Oc1c(NC(=O)c2ccc(NC(=O)[C@H](CC(N)=O)NC(=O)c3ccc(NC(=O)c4ccc(C#N)cc4)cc3)cc2)ccc(C(=O)Nc2ccncc2)c1O — MIC (microbial growth; DSM1116): > 64 µg/mL
COc1c(C)c(OS(=O)(=O)c2ccc3ccccc3c2)c(C)c(OS(=O)(=O)c2ccc3ccccc3c2)c1C(=O)/C=C/c1ccccc1 — MBC (microbial killing, broth dilution; ATCC25922): > 5000 µg/mL
Clc1ccc(-c2nc3ccccc3n2Cc2ccccc2)cc1 — MIC (microbial growth, broth dilution; ATCC25922): 128 µg/mL (≈ 401 µM)
Cc1ccc(C(C)C)cc1O — IC50 (microbial growth, broth dilution; ATCC25922): 96.2 µg/mL
Fc1ccc(-c2nc3ccccc3[nH]2)cc1 — MIC (microbial growth, broth dilution; ATCC25922): 256 µg/mL (≈ 1210 µM)
COc1c(C)c(O)c(C)c(O)c1C(=O)/C=C/c1ccccc1 — MBC (microbial killing, broth dilution; ATCC25922): > 5000 µg/mL
Cc1ccc(-n2cc(COc3cccc4cccnc34)nn2)cc1 — IC50 (microbial growth, broth dilution; ATCC25922): 176 µg/mL
CC1(C)S[C@@H]2[C@H](NC(=O)C(C(=O)O)c3ccccc3)C(=O)N2[C@H]1C(=O)O (stereo partly drawn) — inhibition zone (microbial growth, well diffusion; BW25113; 200 µM): 15 mm
CSc1ccc(-c2nc3ccc(C)cc3[nH]2)cc1 — MIC (microbial growth, broth dilution; ATCC25922): 32 µg/mL (≈ 126 µM)
N=C(N)c1ccc(OCCCCCCCCOc2ccc(C(=N)N)cc2)cc1 — MIC (microbial growth; BW25113): 50 µg/mL (≈ 131 µM)
C#CCCCCCCCCCCCC(O)CC(O)CO (stereo not drawn) — IC50 (microbial growth, broth dilution; ATCC35218): > 200 µg/mL
CC(C)Oc1c(NC(=O)c2ccc(NC(=O)[C@H](CC(N)=O)NC(=O)c3ccc(CCNC(=O)c4ccc(C#N)cc4)cc3)cc2)ccc(C(=O)Nc2ccc(C(=O)O)cc2)c1O — MIC (microbial growth; DSM1116): 0.25 µg/mL (≈ 0.298 µM)
CC1(C)SC2C(NC(=O)C(NC(=O)C3=C(O)C4CCCN4C3=O)c3ccccc3)C(=O)N2C1C(=O)O (stereo not drawn) — inhibition zone (microbial growth, well diffusion; BW25113; 200 µM): 11 mm
COc1c(N2C[C@@H]3CCCN[C@@H]3C2)c(F)cc2c(=O)c(C(=O)O)cn(C3CC3)c12 — MIC90 (microbial growth; ATCC35218): 0.06 µg/mL (≈ 0.149 µM)
O=C1C=C(OCc2cn(-c3ccccc3)nn2)C(=O)c2ccccc21 — IC50 (microbial growth, broth dilution; ATCC25922): 99.5 µg/mL
COc1cc(C=Cc2cc(-c3ccccc3)nc(O)n2)ccc1O — inhibition zone (microbial growth, disc diffusion; ATCC25922; 250 µg/mL): 6 mm
Cc1ccc(S(=O)(=O)Oc2cc(C(C)C)ccc2C)cc1 — IC50 (microbial growth, broth dilution; ATCC25922): 317 µg/mL
N=C(N)c1ccccc1OCCCCCOc1ccccc1C(=N)N — MIC (microbial growth; BW25113): > 200 µg/mL
Cc1ccc(S(=O)(=O)Oc2cccc3cccnc23)cc1 — IC50 (microbial growth, broth dilution; ATCC25922): 133 µg/mL
c1cncc(-c2nc3ccccc3[nH]2)c1 — MIC (microbial growth, broth dilution; ATCC25922): 64 µg/mL (≈ 328 µM)
CCCCCC(=O)Oc1c(C)c(O)c(C(=O)/C=C/c2ccccc2)c(OC)c1C — MBC (microbial killing, broth dilution; ATCC25922): > 5000 µg/mL
O=C(Cc1ccccc1)Sc1cccccc1=O — MIC80 (microbial growth, broth dilution; ATCC35218): 19.8 µM (≈ 5.08 µg/mL)
CCN1CCN(C(=O)N[C@@H](C(=O)N[C@@H]2C(=O)N3[C@@H]2SC(C)(C)[C@@H]3C(=O)O)c2ccccc2)C(=O)C1=O — inhibition zone (microbial growth, well diffusion; BW25113; 200 µM): 19 mm
COc1cc(C=Cc2cc(-c3ccc(N(C)C)cc3)nc(O)n2)ccc1O — inhibition zone (microbial growth, disc diffusion; ATCC25922; 250 µg/mL): 6 mm
CC[C@H](C)[C@H](NC(=O)OCC1c2ccccc2-c2ccccc21)C(=O)Sc1cccccc1=O — MIC80 (microbial growth, broth dilution; ATCC35218): > 100 µM
N=C(N)c1ccccc1OCc1ccccc1COc1ccccc1C(=N)N — MIC (microbial growth; BW25113): > 200 µg/mL
O=C(Sc1cccccc1=O)c1cccc(C(F)(F)F)c1 — MIC80 (microbial growth, broth dilution; ATCC35218): 19.8 µM (≈ 6.14 µg/mL)
Cc1cc(N)c2ccccc2[n+]1CCCCCCCCCC[n+]1c(C)cc(N)c2ccccc21 — inhibition zone (microbial growth, disc diffusion; 50 µg/disc): 0 mm
N=C(N)c1cccc(OCc2ccc(COc3cccc(C(=N)N)c3)cc2)c1 — MIC (microbial growth, broth dilution; W3110): > 200 µg/mL
Cc1c(NC(=O)CC2=NC(=O)CS2)c(=O)n(-c2ccccc2)n1C — MBC (microbial killing, broth dilution): 0.5 µg/mL (≈ 1.45 µM)
COc1cc(C=CC(=O)CC(c2ccc([N+](=O)[O-])cc2)n2ccnc2)ccc1O (stereo not drawn) — inhibition zone (microbial growth, disc diffusion; ATCC25922; 500 µg/mL): 10.3 mm
O=C(N/N=C/c1ccc([N+](=O)[O-])o1)c1ccc(O)cc1 — MIC90 (microbial growth; ATCC 8739, ATCC8739): > 1000 µg/mL
CCCC(=O)Oc1c(C)c(O)c(C(=O)/C=C/c2ccccc2)c(OC)c1C — MBC (microbial killing, broth dilution; ATCC25922): > 5000 µg/mL
Cc1ccc(C(C)C)cc1OCc1cn(-c2ccc(S(N)(=O)=O)cc2)nn1 — IC50 (microbial growth, broth dilution; ATCC25922): 289 µg/mL
Cc1ccc2nc(-c3cc(Br)ccc3O)[nH]c2c1 — MIC (microbial growth, broth dilution; ATCC25922): 64 µg/mL (≈ 211 µM)
Cc1sc(C)c(-c2ccc(O)c(O)c2)c1Br — IC50 (microbial growth; AS19; 10 h): 10.8 µM
N=C(N)c1ccccc1OCc1cccc(COc2ccccc2C(=N)N)c1 — MIC (microbial growth, broth dilution; BW25113): > 200 µg/mL
NS(=O)(=O)c1ccc(-n2cc(COc3cccc4cccnc34)nn2)cc1 — IC50 (microbial growth, broth dilution; ATCC25922): 880 µg/mL
CC(C)Oc1c(NC(=O)c2ccc(NC(=O)[C@H](CC(N)=O)NC(=O)c3ccc(-c4nn[nH]c4-c4ccc(C#N)cc4)cc3)cc2)ccc(C(=O)Nc2ccc(C(=O)O)cc2)c1O — MIC (microbial growth; DSM1116): > 64 µg/mL
COc1ccc(-n2cc(COc3cccc4cccnc34)nn2)cc1 — IC50 (microbial growth, broth dilution; ATCC25922): 376 µg/mL
O=C(N[C@H](CO)[C@H](O)c1ccc([N+](=O)[O-])cc1)C(Cl)Cl — MIC90 (microbial growth; ATCC35218): 0.98 µg/mL (≈ 3.03 µM)
